Laboratory results as given in ChEMBL document CHEMBL1138354, “2-(2'-((dimethylamino)methyl)-4'-(fluoroalkoxy)-phenylthio)benzenamine derivatives as serotonin transporter imaging agents” (J Med Chem, 2007).

Legend:
Nucleic Acid [1] = assay: Ratio of drug level in hypothalamus to cerebellum in rat after 30 mins; format: ADME, tissue-based; conditions: in vivo, 0.5 h
How it was run: (§1)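 Rats, 3 per group, given ¹⁸F tracer (10–100 μCi, 0.2 ml sterile water with 1 mg/mL BSA) into the femoral vein under isoflurane. Brain regions, including hypothalamus, striatum and cerebellum, dissected, weighed and counted. % dose/g calculated against a 1% diluted aliquot of the dose. Region/cerebellum ratio is region %dose/g divided by cerebellum %dose/g. SD of the ratio propagated from both means and SDs.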

[2] = molecular target: Sodium-dependent serotonin transporter (Homo sapiens, UniProt P31645); assay: Displacement of [125I]5-iodo-2-[[2,2-[(dimethylamino)methyl]phenyl]thio]benzyl alcohol from SERT expressed in LLCPK1 cells; format: cell-based, LLC-PK1
Chain of Sodium-dependent serotonin transporter (P31645 whole entry): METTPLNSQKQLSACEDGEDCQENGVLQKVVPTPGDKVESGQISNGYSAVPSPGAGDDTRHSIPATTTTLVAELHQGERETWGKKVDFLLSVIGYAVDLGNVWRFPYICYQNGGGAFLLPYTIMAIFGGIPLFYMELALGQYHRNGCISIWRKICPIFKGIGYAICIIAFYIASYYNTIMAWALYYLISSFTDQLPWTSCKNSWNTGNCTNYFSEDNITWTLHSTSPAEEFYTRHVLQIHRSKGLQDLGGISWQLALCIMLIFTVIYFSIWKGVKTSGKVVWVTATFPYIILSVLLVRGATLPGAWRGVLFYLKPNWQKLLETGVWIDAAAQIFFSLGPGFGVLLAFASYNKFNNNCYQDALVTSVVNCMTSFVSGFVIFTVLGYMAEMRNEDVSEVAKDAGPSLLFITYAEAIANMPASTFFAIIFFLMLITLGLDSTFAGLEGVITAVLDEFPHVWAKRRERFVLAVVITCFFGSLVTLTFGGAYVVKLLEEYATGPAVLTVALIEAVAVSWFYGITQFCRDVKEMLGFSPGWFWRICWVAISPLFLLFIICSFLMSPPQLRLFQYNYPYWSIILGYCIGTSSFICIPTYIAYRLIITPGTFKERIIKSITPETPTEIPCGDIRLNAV
How it was run: (§2)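 Membrane homogenates from LLC-PK1 cells, each line overexpressing one transporter. Membranes (30–80 μg protein) in 50 mM Tris-HCl pH 7.4, 120 mM NaCl, 5 mM KCl, 0.1% BSA. Radioligands: 0.09 nM for SERT, 0.06 nM for DAT, 0.06 nM for NET. Competitor at 8–10 concentrations, 10⁻¹⁰ to 10⁻⁵ M. Incubated 1 hr at room temperature. Filtered on PEI-presoaked glass fiber and gamma counted. Ki from nonlinear regression, n = 3.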

Brain [3] = assay: Biodistribution in iv dosed rat brain after 120 mins; format: ADME, organism-based; conditions: in vivo, 2 h
How it was run: (§3)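 [18F]-labeled tracer was given to rats under isoflurane anesthesia: 0.2 ml sterile water with 1 mg/mL BSA and 10–100 μCi, into the femoral vein. Three rats per group. Animals were killed by cervical dislocation under anesthesia at the stated time. Organs were removed, weighed and counted. Uptake was calculated as percent dose against a 1% aliquot of the injected dose counted alongside.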

Brain [4] = assay: Biodistribution in iv dosed rat brain after 30 mins; format: ADME, organism-based; conditions: in vivo, 0.5 h; how it was run: as §3
[5] = molecular target: Sodium-dependent dopamine transporter (Homo sapiens, UniProt Q01959); assay: Displacement of [125I]N-(3'-iodopropen-2'yl)-2-beta-carbomethoxy-3-beta-(4-chlorophenyl)tropane from DAT expressed in LLCPK1 cells; format: cell-based, LLC-PK1; how it was run: as §2
Chain of Sodium-dependent dopamine transporter (Q01959 whole entry): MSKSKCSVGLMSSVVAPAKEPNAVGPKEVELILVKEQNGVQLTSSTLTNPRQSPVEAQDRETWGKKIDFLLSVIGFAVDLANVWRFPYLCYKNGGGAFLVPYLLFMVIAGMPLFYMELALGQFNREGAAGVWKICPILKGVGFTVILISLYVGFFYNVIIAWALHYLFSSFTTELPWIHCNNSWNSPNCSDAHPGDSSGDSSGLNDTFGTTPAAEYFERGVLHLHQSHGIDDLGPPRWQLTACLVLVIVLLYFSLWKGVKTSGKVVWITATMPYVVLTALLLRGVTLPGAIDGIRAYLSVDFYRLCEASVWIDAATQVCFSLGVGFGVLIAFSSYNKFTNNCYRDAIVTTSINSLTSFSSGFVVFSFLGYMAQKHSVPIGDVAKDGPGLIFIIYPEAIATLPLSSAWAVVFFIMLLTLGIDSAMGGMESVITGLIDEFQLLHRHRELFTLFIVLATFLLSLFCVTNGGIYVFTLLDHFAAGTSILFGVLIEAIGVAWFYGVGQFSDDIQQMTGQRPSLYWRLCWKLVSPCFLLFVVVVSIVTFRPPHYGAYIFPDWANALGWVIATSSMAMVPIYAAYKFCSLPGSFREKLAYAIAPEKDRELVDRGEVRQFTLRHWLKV

[6] = molecular target: Sodium-dependent noradrenaline transporter (Homo sapiens, UniProt P23975); assay: Displacement of [125I]iodonisoxetine from NET expressed in LLCPK1 cells; format: cell-based, LLC-PK1; how it was run: as §2
Chain of Sodium-dependent noradrenaline transporter (P23975 whole entry): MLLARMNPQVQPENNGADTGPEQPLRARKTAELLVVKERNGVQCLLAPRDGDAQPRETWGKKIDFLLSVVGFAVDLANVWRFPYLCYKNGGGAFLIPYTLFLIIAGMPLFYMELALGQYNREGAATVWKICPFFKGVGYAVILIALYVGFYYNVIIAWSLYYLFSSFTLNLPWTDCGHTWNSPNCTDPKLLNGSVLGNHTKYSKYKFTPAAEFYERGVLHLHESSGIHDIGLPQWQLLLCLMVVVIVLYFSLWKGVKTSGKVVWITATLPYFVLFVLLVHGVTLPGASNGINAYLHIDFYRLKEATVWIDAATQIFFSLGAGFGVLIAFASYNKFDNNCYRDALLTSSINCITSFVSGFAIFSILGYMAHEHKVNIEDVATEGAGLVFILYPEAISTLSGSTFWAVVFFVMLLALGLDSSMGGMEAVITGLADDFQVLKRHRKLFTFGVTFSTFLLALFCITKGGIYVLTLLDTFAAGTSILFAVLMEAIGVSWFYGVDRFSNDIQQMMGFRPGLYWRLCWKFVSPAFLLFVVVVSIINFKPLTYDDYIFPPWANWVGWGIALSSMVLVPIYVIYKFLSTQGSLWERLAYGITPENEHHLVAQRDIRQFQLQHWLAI

Nucleic Acid [7] = assay: Ratio of drug level in hypothalamus to cerebellum in rat after 120 mins; format: ADME, tissue-based; conditions: in vivo, 2 h; how it was run: as §1
[8] = Partition coefficient, log P at pH 7.4; format: physicochemical; conditions: octanol/water

| Compound | Ratio (Nucleic Acid [1]) | Ki [2] [nM] | Drug uptake (Brain [3]) [%ID] | Drug uptake (Brain [4]) [%ID] | Ki [5] [nM] | Ki [6] [nM] | Ratio (Nucleic Acid [7]) | logD [8] |
| --- | --- | --- | --- | --- | --- | --- | --- | --- |
| CN(C)Cc1cc(OCCF)ccc1Sc1ccccc1N | 3.79 | 0.25 | 0.63 | 1.85 | 340 | 7.5 | 7.83 | – |
| CN(C)Cc1cc(OCCF)ccc1Sc1ccc(F)cc1N | 2.78 | 0.1 | 2.57 | 2.23 | > 1000 | 37 | 4.34 | – |
| CN(C)Cc1cc(OCC[18F])ccc1Sc1ccc(Cl)cc1N | – | – | – | – | – | – | – | 2.71 |
| CN(C)Cc1cc(OCCCF)ccc1Sc1ccc(F)cc1N | 2.66 | 0.95 | 1.32 | 1.43 | > 1000 | 95 | 4.36 | – |
| CN(C)Cc1cc(OCC[18F])ccc1Sc1ccc(F)cc1N | – | – | – | – | – | – | – | 2.47 |
| CN(C)Cc1cc(O)ccc1Sc1ccccc1N | – | 17 | – | – | 659 | 33 | – | – |
| CN(C)Cc1cc(OCCO)ccc1Sc1ccc(F)cc1N | – | 1.2 | – | – | > 1000 | 56 | – | – |
| COc1ccc(Sc2ccccc2N)c(CN(C)C)c1 | – | 5 | – | – | 576 | 14 | – | – |
| CN(C)Cc1cc(OCCCF)ccc1Sc1ccccc1N | 3.5 | 1.4 | 0.59 | 1.23 | 299 | 12 | 7.67 | – |
| CN(C)Cc1cc(OCCC[18F])ccc1Sc1ccc(F)cc1N | – | – | – | – | – | – | – | 2.65 |
| CN(C)Cc1cc(OCCCO)ccc1Sc1ccc(Br)cc1N | – | 0.21 | – | – | > 1000 | 279 | – | – |
| CN(C)Cc1cc(OCCC[18F])ccc1Sc1ccccc1N | – | – | – | – | – | – | – | 2.54 |

Continued, values first:

| Ratio (Nucleic Acid [1]) | Ki [2] [nM] | Drug uptake (Brain [3]) [%ID] | Drug uptake (Brain [4]) [%ID] | Ki [5] [nM] | Ki [6] [nM] | Ratio (Nucleic Acid [7]) | logD [8] | Compound |
| --- | --- | --- | --- | --- | --- | --- | --- | --- |
| 2.36 | 0.03 | 1.46 | 1.72 | 847 | 97 | 3.77 | – | CN(C)Cc1cc(OCCF)ccc1Sc1ccc(Cl)cc1N |
| 2.04 | 0.05 | 2.16 | 1.88 | > 1000 | 114 | 3.7 | – | CN(C)Cc1cc(OCCF)ccc1Sc1ccc(Br)cc1N |
| 1.93 | 0.15 | 1.15 | 1.12 | > 1000 | > 1000 | 4.17 | – | CN(C)Cc1cc(OCCCF)ccc1Sc1ccc(Br)cc1N |
| – | – | – | – | – | – | – | 3.3 | CN(C)Cc1cc(OCCC[18F])ccc1Sc1ccc(Br)cc1N |
| – | 1.3 | – | – | 443 | 7 | – | – | CN(C)Cc1cc(OCCCO)ccc1Sc1ccccc1N |
| – | 1.1 | – | – | 351 | 11 | – | – | CN(C)Cc1cc(OCCO)ccc1Sc1ccccc1N |
